Measured values: ChEMBL document CHEMBL5154715, “Phenolic Lipids Derived from Cashew Nut Shell Liquid to Treat Metabolic Diseases” (J Med Chem, 2022)
Activity calls are given as the source filed them. No cut-off for these calls is given here.

Columns and labels:
Danio rerio [1] = experiment: In vivo agonist activity at human GFP-tagged PPARgamma in transgenic zebrafish assessed as increase in GFP expression in tail bud at 0.1 uM measured after 14 hrs by microscopy
[2] = target: T1, Peroxisome proliferator-activated receptor gamma (Homo sapiens) (UniProt P37231); experiment: Stabilization of human PPARgamma LBD assessed as change in melting temperature at 50 uM by thermal shift assay
T1 sequence (whole entry): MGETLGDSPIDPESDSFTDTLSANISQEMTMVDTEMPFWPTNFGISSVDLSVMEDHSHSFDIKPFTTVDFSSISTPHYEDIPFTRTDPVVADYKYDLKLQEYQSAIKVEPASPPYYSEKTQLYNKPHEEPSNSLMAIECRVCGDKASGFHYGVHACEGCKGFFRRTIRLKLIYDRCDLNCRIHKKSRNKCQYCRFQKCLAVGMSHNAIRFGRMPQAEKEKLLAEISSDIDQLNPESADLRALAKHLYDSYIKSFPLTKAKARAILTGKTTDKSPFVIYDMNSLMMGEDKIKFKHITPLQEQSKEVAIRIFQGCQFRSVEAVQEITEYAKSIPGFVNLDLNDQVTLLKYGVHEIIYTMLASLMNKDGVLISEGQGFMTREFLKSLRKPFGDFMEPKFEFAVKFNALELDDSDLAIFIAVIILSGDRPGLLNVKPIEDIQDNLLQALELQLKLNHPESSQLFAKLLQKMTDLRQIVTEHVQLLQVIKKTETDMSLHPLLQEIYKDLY

[3] = target: T1, Peroxisome proliferator-activated receptor gamma (Homo sapiens); details: dose 50.0 µM
[4] = target: T2, Peroxisome proliferator-activated receptor gamma (Homo sapiens, UniProt P37231); experiment: Agonist activity at human PPARgamma expressed in HEK293 cells by luciferase/beta-galactosidase reporter gene assay; type: cell-based
T2 sequence (P37231 whole entry): T1 sequence (whole entry)
How it was run: (§1)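 HEK293 cells in charcoal-stripped FBS, calcium phosphate co-transfected with GAL4-hPPAR LBD fusion, UAS-luciferase and β-galactosidase. Ligand added 6–8 h post transfection, full dose–response, harvested 14–16 h later. Luciferase normalized to β-galactosidase.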

[5] = target: T1, Peroxisome proliferator-activated receptor gamma (Homo sapiens); experiment: Agonist activity at human PPARgamma expressed in HEK293 cells assessed as maximal activity by luciferase/beta-galactosidase reporter gene assay relative to rosiglitazone; type: cell-based
How it was run: as §1

[6] = target: T3, Peroxisome proliferator-activated receptor alpha (Homo sapiens) (UniProt Q07869); experiment: Stabilization of human PPARalpha LBD assessed as change in melting temperature at 25 uM by thermal shift assay
T3 sequence (whole entry): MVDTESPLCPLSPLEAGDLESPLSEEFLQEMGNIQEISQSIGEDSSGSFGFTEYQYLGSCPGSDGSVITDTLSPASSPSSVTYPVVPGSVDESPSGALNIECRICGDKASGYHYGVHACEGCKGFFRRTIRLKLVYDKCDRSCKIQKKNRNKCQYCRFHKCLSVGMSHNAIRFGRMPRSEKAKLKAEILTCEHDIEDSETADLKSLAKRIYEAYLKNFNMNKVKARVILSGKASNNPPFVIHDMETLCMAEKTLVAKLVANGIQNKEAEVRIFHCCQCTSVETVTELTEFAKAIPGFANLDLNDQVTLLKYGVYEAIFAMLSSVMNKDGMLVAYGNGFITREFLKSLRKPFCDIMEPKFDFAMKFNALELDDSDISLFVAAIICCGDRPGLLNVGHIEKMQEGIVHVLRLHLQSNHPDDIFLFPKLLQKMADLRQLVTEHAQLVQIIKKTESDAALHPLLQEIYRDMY
How it was run: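 Purified hPPAR LBD at 1 mg/mL (∼25 μM) with ligand (α-LBD at 25 μM; γ- and δ-LBD at 50 μM). Static light scattering at 473 nm from 25 to 70 °C in 0.5 °C steps, 1 °C/min. Tm from four-parameter fit; ΔTm relative to DMSO; mean ± SEM, N = 3.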

[7] = target: T4, Peroxisome proliferator-activated receptor delta (Homo sapiens) (UniProt Q03181); experiment: Stabilization of human PPARdelta LBD assessed as change in melting temperature at 50 uM by thermal shift assay
T4 sequence (whole entry): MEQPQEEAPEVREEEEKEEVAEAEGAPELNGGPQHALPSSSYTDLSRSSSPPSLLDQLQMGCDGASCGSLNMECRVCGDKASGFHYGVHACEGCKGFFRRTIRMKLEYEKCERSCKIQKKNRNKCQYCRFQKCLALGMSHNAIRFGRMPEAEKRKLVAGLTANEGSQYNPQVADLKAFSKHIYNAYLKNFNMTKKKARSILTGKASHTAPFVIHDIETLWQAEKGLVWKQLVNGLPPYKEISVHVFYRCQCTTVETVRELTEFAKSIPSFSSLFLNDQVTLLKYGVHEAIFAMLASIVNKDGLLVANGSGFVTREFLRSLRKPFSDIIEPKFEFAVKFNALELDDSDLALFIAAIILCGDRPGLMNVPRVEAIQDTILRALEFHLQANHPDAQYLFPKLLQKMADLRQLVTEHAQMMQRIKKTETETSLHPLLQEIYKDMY

[8] = target: T3, Peroxisome proliferator-activated receptor alpha (Homo sapiens); experiment: Agonist activity at human PPARalpha expressed in HEK293 cells assessed as maximal activity by luciferase/beta-galactosidase reporter gene assay relative to GW7647; type: cell-based
How it was run: as §1

[9] = Metabolic stability in C57BL/6 mouse liver microsomes assessed as parent compound remaining incubated for 120 mins; type: ADME, Microsome; details: read-out: Stability
[10] = target: T3, Peroxisome proliferator-activated receptor alpha (Homo sapiens); experiment: Agonist activity at human PPARalpha transfected in HEK293 cells assessed as relative luciferase unit at 50 uM measured after 16 hrs by luciferase reporter gene assay; type: cell-based; details: filed as agonist
How it was run: (§2)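 GAL4-hPPAR (α or γ) plus UAS-luciferase and β-galactosidase transiently co-transfected into HEK293 cells, then treated with 50 μM compound for 16 h. RLU = luciferase/β-galactosidase × time, vehicle (DMSO) set to 1. Mean ± SD, N = 3; one-way ANOVA with Holm–Šidák vs vehicle.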

[11] = target: T5, Peroxisome proliferator-activated receptor alpha (Homo sapiens, UniProt Q07869); experiment: Agonist activity at human PPARalpha expressed in HEK293 cells by luciferase/beta-galactosidase reporter gene assay; type: cell-based
T5 sequence (Q07869 whole entry): T3 sequence (whole entry)
How it was run: as §1

Danio rerio [12] = experiment: In vivo agonist activity at human GFP-tagged PPARalpha in transgenic zebrafish assessed as increase in GFP expression in brain at 8.9 uM measured after 14 hrs by microscopy
[13] = target: T1, Peroxisome proliferator-activated receptor gamma (Homo sapiens); experiment: Agonist activity at human PPARgamma transfected in HEK293 cells assessed as relative luciferase unit at 50 uM measured after 16 hrs by luciferase reporter gene assay; type: cell-based; details: filed as agonist
How it was run: as §2

[14] = Metabolic stability in C57BL/6 mouse liver microsomes assessed as half life; type: ADME, Microsome; details: time 2 min
[15] = target: T6, Peroxisome proliferator-activated receptor gamma (Mus musculus) (UniProt P37238); experiment: Agonist activity at human PPARgamma in mouse 3T3-L1 cells assessed as induction of adipogenic differentiation at 25 uM measured after 11 days by Oil Red O staining analysis; type: cell-based; details: filed as agonist, time 11.0 day
T6 sequence (whole entry): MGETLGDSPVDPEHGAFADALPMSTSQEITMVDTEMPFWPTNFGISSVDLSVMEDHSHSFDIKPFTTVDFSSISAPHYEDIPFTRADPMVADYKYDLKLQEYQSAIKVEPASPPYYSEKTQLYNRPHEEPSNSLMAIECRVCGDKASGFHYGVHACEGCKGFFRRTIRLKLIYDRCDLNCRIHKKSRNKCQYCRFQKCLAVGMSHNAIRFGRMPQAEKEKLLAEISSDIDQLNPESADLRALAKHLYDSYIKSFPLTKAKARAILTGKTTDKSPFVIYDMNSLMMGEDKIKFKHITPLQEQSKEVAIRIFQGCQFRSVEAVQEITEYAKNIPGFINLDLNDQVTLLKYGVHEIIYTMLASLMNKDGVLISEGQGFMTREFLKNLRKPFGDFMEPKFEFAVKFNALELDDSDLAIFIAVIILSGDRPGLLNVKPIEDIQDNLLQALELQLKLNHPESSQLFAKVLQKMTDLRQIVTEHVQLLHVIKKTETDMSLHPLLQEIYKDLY
How it was run: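 3T3-L1 cells differentiated for 11 days (IBMX/dexamethasone/insulin induction, then insulin, then maintenance medium) with 25 μM compound or 10 μM rosiglitazone from day 0. Cells formalin-fixed and stained with 0.6% Oil Red O. Lipid quantified spectrophotometrically after dye extraction.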

ΔTm [2] [°C]	ΔTm [3] [°C]	EC50 [4] [µM]	Emax [5] [%]	ΔTm [6] [°C]	ΔTm [7] [°C]	Emax [8] [%]	remaining at 2 h [9] [%]	Activity [10]	EC50 [11] [µM]	Activity [13]	half-life [14] [h]	Activity [15]	SMILES	Activity (Danio rerio [1])	Activity (Danio rerio [12])
5	5	–	–	–	–	–	–	–	–	–	–	–	CN(CCOc1ccc(CC2SC(=O)NC2=O)cc1)c1ccccn1 (stereo unspecified)	Active	–
0.2	–	3.9	30	0.6	0.5	5	78	Active	8.9	Active	5.58	Active	CCCCCCCCCCCCCCCc1cccc(OC(C)(C)C(=O)OCC)c1	–	Active
